≈ marks a conversion by molar mass, not a printed value.
Key:
PC-3 = assay: Antiproliferative activity against PC3 cells after 72 hrs by MTT assay; type: functional, cell-based; settings: Homo sapiens, PC-3, 72 h
In short: (§1)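 Cells were exposed to compound for 72 h. MTT in RPMI-1640 was then added and incubated for a further 4 h at 37 °C. Three replicate wells were used per point. IC50 for cell-viability inhibition was calculated from three independent experiments.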

Bel-7402 = assay: Antiproliferative activity against Bel7402 cells after 72 hrs by MTT assay; type: functional, cell-based; settings: Homo sapiens, Bel-7402, 72 h; in short: as §1
HL-60 [1] = assay: Antiproliferative activity against HL60 cells after 72 hrs by MTT assay; type: functional, cell-based; settings: Homo sapiens, HL-60, 72 h; in short: as §1
MCF7 = assay: Antiproliferative activity against MCF7 cells after 72 hrs by MTT assay; type: functional, cell-based; settings: Homo sapiens, MCF7, 72 h; in short: as §1
[2] = Antiproliferative activity against ECA109 cells after 72 hrs by MTT assay; type: functional, cell-based; settings: Homo sapiens, ECa-109, 72 h; in short: as §1
A549 = assay: Antiproliferative activity against A549 cells after 72 hrs by MTT assay; type: functional, cell-based; settings: Homo sapiens, A549, 72 h; in short: as §1
CCRF S-180 [3] = assay: Antitumor activity against S180 cells inoculated in ICR mouse assessed as tumor weight at 80 mg/kg, ip after 8 days; type: functional; settings: route intraperitoneal
In short: (§2)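 S180 sarcoma was first passaged in mice for 7 days, then 2.5 × 10⁶ viable cells/mouse were injected s.c. into the armpit of female ICR mice. Compound was given i.p. once daily for 7 consecutive days, starting 24 h after inoculation. Group sizes were 10, or 20 for the saline control. Cyclophosphamide 50.0 mg/kg was the positive control. On day 8 tumors were excised and weighed, and inhibition = (C − T)/C × 100 using mean tumor weights.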

HL-60 [4] = assay: Induction of apoptosis in HL60 cells assessed as DNA fragmentation at 1.0 ug/mL after 48 hrs by flow cytometry; type: functional, Homo sapiens
In short: (§3)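 HL-60 cells in exponential growth were treated for 48 h. They were washed twice in PBS and fixed in 70% ethanol at −20 °C. Cells were then RNase-treated for 1 h at 37 °C and stained with propidium iodide for 30 min at 4 °C. DNA content of 2 × 10⁴ cells was read by flow cytometry, and the sub-G0/G1 fraction was taken as apoptotic.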

HL-60 [5] = assay: Induction of apoptosis in HL60 cells assessed as DNA fragmentation at 0.5 ug/mL after 48 hrs by flow cytometry; type: functional, Homo sapiens; in short: as §3
HL-60 [6] = assay: Induction of apoptosis in HL60 cells assessed as DNA fragmentation at 2 ug/mL after 48 hrs by flow cytometry; type: functional, Homo sapiens; in short: as §3
CCRF S-180 [7] = assay: Antitumor activity against S180 cells inoculated in ICR mouse assessed as inhibition at 80 mg/kg, ip after 8 days relative to control; type: functional; settings: CCRF S-180, ip, 192 h, route intraperitoneal; in short: as §2
CCRF S-180 [8] = assay: Antitumor activity against S180 cells inoculated in ICR mouse assessed as inhibition at 50 mg/kg, ip after 8 days relative to control; design: scale not given: the % may be the effect or the level left; settings: route intraperitoneal

IC50 (PC-3) [µg/mL] | IC50 (Bel-7402) [µg/mL] | IC50 (HL-60 [1]) [µg/mL] | IC50 (MCF7) [µg/mL] | IC50 (A549) [µg/mL] | Structure (SMILES) | IC50 [2] [µg/mL] | Activity (CCRF S-180 [3]) [g] | Activity (HL-60 [4]) [%] | Activity (HL-60 [5]) [%] | Activity (HL-60 [6]) [%] | inhibition in vivo at 80 mg/kg (CCRF S-180 [7]) [%] | Activity (CCRF S-180 [8]) [%]
4.1 (≈ 7.34 µM) | 21.3 (≈ 38.1 µM) | 2.2 (≈ 3.94 µM) | 23.3 (≈ 41.7 µM) | 4.2 (≈ 7.52 µM) | CCOC12SN(c3ccc(NC(C)=O)cc3Cl)N=C1c1ccccc1OC2(OCC)c1ccc(Cl)cc1 (racemic) | 9.6 (≈ 17.2 µM) | – | – | – | – | – | –
> 50 | 21.8 (≈ 39.2 µM) | > 25 | > 25 | > 50 | CCOC12SN(c3ccc([N+](=O)[O-])cc3Cl)N=C1c1cc(C)ccc1OC2(OCC)c1ccc(OC)cc1 (racemic) | > 50 | – | – | – | – | – | –
6 (≈ 10.1 µM) | 7.3 (≈ 12.3 µM) | 6 (≈ 10.1 µM) | 2.5 (≈ 4.21 µM) | 10.3 (≈ 17.4 µM) | CCOC12SN(c3ccc(S(C)(=O)=O)cc3Cl)N=C1c1cc(C)ccc1OC2(OCC)c1ccc(Cl)cc1 (racemic) | 11.5 (≈ 19.4 µM) | – | – | – | – | – | –
> 50 | > 50 | > 25 | > 25 | > 50 | CCOC12SN(c3ccc([N+](=O)[O-])cc3Cl)N=C1c1cc(C)ccc1OC2(OCC)c1cc(OC)c(OC)cc1Cl (racemic) | > 50 | – | – | – | – | – | –
4.1 (≈ 7.5 µM) | 11.8 (≈ 21.6 µM) | 2.2 (≈ 4.03 µM) | 15 (≈ 27.5 µM) | 3.8 (≈ 6.95 µM) | CCOC12SN(c3ccc([N+](=O)[O-])cc3Cl)N=C1c1ccccc1OC2(OCC)c1ccc(Cl)cc1 (racemic) | 6.9 (≈ 12.6 µM) | – | – | – | – | – | –
2.9 (≈ 4.73 µM) | > 50 | 3.2 (≈ 5.22 µM) | 5.5 (≈ 8.97 µM) | 5.4 (≈ 8.81 µM) | COc1cc(OC)c2c(c1Cl)OC(OC)(c1ccc(Cl)cc1)C1(OC)SN(c3ccc([N+](=O)[O-])cc3Cl)N=C21 (racemic) | 5.7 (≈ 9.3 µM) | – | – | – | – | – | –
2.4 (≈ 4.19 µM) | 10.5 (≈ 18.3 µM) | 1.3 (≈ 2.27 µM) | 19.8 (≈ 34.6 µM) | 2.5 (≈ 4.37 µM) | CCOC12SN(c3ccc(NC(C)=O)cc3Cl)N=C1c1cc(C)ccc1OC2(OCC)c1ccc(Cl)cc1 (racemic) | 4.1 (≈ 7.16 µM) | – | – | – | – | – | –

Continued, compound first:

Structure (SMILES) | IC50 (PC-3) [µg/mL] | IC50 (Bel-7402) [µg/mL] | IC50 (HL-60 [1]) [µg/mL] | IC50 (MCF7) [µg/mL] | IC50 (A549) [µg/mL] | IC50 [2] [µg/mL] | Activity (CCRF S-180 [3]) [g] | Activity (HL-60 [4]) [%] | Activity (HL-60 [5]) [%] | Activity (HL-60 [6]) [%] | inhibition in vivo at 80 mg/kg (CCRF S-180 [7]) [%] | Activity (CCRF S-180 [8]) [%]
CCOC12SN(c3ccc([N+](=O)[O-])cc3Cl)N=C1c1cc(C)ccc1OC2(OCC)c1cc2c(cc1Cl)OCO2 (racemic) | > 50 | > 50 | > 25 | > 25 | > 50 | > 50 | – | – | – | – | – | –
CCOC12SN(c3ccc(S(C)(=O)=O)cc3Cl)N=C1c1ccccc1OC2(OCC)c1ccc(Cl)cc1 (racemic) | 3.1 (≈ 5.35 µM) | 10.3 (≈ 17.8 µM) | 2.8 (≈ 4.83 µM) | 4.1 (≈ 7.07 µM) | 4.9 (≈ 8.46 µM) | 5.9 (≈ 10.2 µM) | 0.63 | 25.3 | 3.9 | 68.3 | 48.2 | –
CCOC12SN(c3ccc(S(C)(=O)=O)cc3Cl)N=C1c1ccccc1OC2(OCC)c1ccc(OC)cc1 (racemic) | 3.5 (≈ 6.09 µM) | 23.5 (≈ 40.9 µM) | 1.8 (≈ 3.13 µM) | > 25 | 3.3 (≈ 5.74 µM) | 5.9 (≈ 10.3 µM) | – | – | – | – | – | –
CCOC12SN(c3ccc([N+](=O)[O-])cc3Cl)N=C1c1c(OC)cc(OC)c(Cl)c1OC2(OCC)c1ccccc1Cl (racemic) | > 50 | > 50 | > 25 | > 25 | > 50 | > 50 | – | – | – | – | – | –
CCOC12SN(c3ccc([N+](=O)[O-])cc3Cl)N=C1c1c(OC)cc(OC)c(Cl)c1OC2(OCC)c1ccc(Cl)cc1 (racemic) | 15.8 (≈ 24.7 µM) | > 50 | 6.7 (≈ 10.5 µM) | > 25 | > 50 | > 50 | – | – | – | – | – | –
CCOC12SN(c3ccc([N+](=O)[O-])cc3Cl)N=C1c1ccccc1OC2(OCC)c1ccc(OC)cc1 (racemic) | 5.7 (≈ 10.5 µM) | 8.2 (≈ 15.1 µM) | 3.3 (≈ 6.09 µM) | 23.3 (≈ 43 µM) | 5.1 (≈ 9.41 µM) | 9.6 (≈ 17.7 µM) | – | – | – | – | – | –
CCOC12SN(c3ccc([N+](=O)[O-])cc3Cl)N=C1c1cc(C)ccc1OC2(OCC)c1ccc(Cl)cc1 (racemic) | > 50 | 18.6 (≈ 33.2 µM) | > 25 | > 25 | 7.8 (≈ 13.9 µM) | 14.8 (≈ 26.4 µM) | – | – | – | – | – | –
CCOC12SN(c3ccc([N+](=O)[O-])cc3Cl)N=C1c1c(OC)cc(OC)c(Cl)c1OC2(OCC)c1ccc(C)cc1 (racemic) | 7.3 (≈ 11.8 µM) | > 50 | 16.8 (≈ 27.1 µM) | > 25 | > 50 | 7.3 (≈ 11.8 µM) | – | – | – | – | – | –
CCOC12SN(c3ccc([N+](=O)[O-])cc3Cl)N=C1c1c(OC)cc(OC)c(Cl)c1OC2(OCC)c1ccc(OC)cc1 (racemic) | 19.2 (≈ 30.2 µM) | > 50 | 23.2 (≈ 36.4 µM) | > 25 | 17.7 (≈ 27.8 µM) | > 50 | – | – | – | – | – | –
CCOC12SN(c3ccc(S(C)(=O)=O)cc3Cl)N=C1c1c(OC)cc(OC)c(Cl)c1OC2(OCC)c1ccc(Cl)cc1 (racemic) | > 50 | 24.8 (≈ 36.8 µM) | 5.6 (≈ 8.31 µM) | 12.6 (≈ 18.7 µM) | 14.5 (≈ 21.5 µM) | 20.1 (≈ 29.8 µM) | – | – | – | – | – | –
CCOC12SN(c3ccc(S(C)(=O)=O)cc3Cl)N=C1c1cc(C)ccc1OC2(OCC)c1ccc(OC)cc1 (racemic) | 0.6 (≈ 1.02 µM) | 40.4 (≈ 68.6 µM) | 0.6 (≈ 1.02 µM) | > 25 | 1.1 (≈ 1.87 µM) | 1.5 (≈ 2.55 µM) | – | – | – | – | – | –
O=P1(N(CCCl)CCCl)NCCCO1 (stereo not given) [CYCLOPHOSPHAMIDE ANHYDROUS] | – | – | – | – | – | – | – | – | – | – | – | 45.4
O=C1CC(c2ccccc2)Oc2ccccc21 (stereo not given) [FLAVANONE] | 16.6 (≈ 74 µM) | > 50 | 3.4 (≈ 15.2 µM) | > 25 | 14.2 (≈ 63.3 µM) | 27.7 (≈ 124 µM) | – | – | – | – | – | –
